Calls of active or inactive are those of the source.
Legend:
Plasmodium falciparum = assay: Antiplasmodial activity against chloroquine-sensitive Plasmodium falciparum 3D7 by [3H]hypoxanthine uptake; format: functional; conditions: read-out: ED50 (the source's name)
Procedure, shortened: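 Asynchronous cultures at 0.5% parasitemia and 0.5% hematocrit in RPMI 1640 with 20% heat-inactivated human A+ plasma, exposed to serially diluted inhibitor (top final 5 μM, from DMSO stock) under 5% CO2/5% O2/90% N2 at 37°C for 48 h. [3H]hypoxanthine was then added for 24 h and harvested counts were background-subtracted against DMSO-only controls. ED50 came from linear regression, as the mean of duplicates.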

[1] = AUC in Sprague-Dawley rat at 2 mg/kg, iv; format: ADME, organism-based; design: dose 2 mg/kg, route intravenous; conditions: plasma
Procedure, shortened: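 Three female Sprague-Dawley rats per group (10–12 weeks), jugular-vein catheterized; 2 mg/kg in 3% EtOH-7% Tween 80-90% normal saline given through the catheter. Plasma drawn from the catheter at set times, acetonitrile extraction with internal standard, LC/MS quantification.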

[2] = Oral bioavailability in Sprague-Dawley rat; format: ADME, organism-based; conditions: in vivo
Procedure, shortened: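 Female Sprague-Dawley rats, 10-12 weeks, three per group. Oral gavage at 50 mg/kg and jugular-catheter i.v. dose at 2 mg/kg, both in 3% EtOH-7% Tween 80-90% saline. Plasma taken over time, acetonitrile extraction with internal standard, LC/MS. Bioavailability computed as oral AUC/i.v. AUC.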

Rattus norvegicus [3] = assay: Toxicity in Sprague-Dawley rat at 50 mg/kg, po; format: organism-based; design: dose 50 mg/kg, route oral; conditions: in vivo
Procedure, shortened: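 Female Sprague-Dawley rats, 10-12 weeks, three per group. 50 mg/kg oral gavage in 3% EtOH-7% Tween 80-90% normal saline. Saphenous vein plasma sampled over time, and animals observed for adverse reactions.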

Rattus norvegicus [4] = assay: Toxicity in Plasmodium berghei NK65 infected Sprague-Dawley rat assessed as effect on blood counts at 50 mg/kg, perorally administered every 12 hrs for 3 days; format: organism-based; design: dose 50 mg/kg, route oral; conditions: in vivo, po
Procedure, shortened: (§1)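 Female Sprague-Dawley rats, 10-12 weeks, n = 3 per schedule. Dosed 50 mg/kg by oral gavage every 8 h or every 12 h for 72 h. At the end of dosing, blood was sent to a clinical laboratory for complete blood counts, white cell differentials, electrolytes, glucose, renal function, liver enzymes and cholesterol.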

Rattus norvegicus [5] = assay: Toxicity in Plasmodium berghei NK65 infected Sprague-Dawley rat assessed as effect on white blood cell differentials at 50 mg/kg, perorally administered every 12 hrs for 3 days; format: organism-based; design: dose 50 mg/kg, route oral; conditions: in vivo, po; procedure, shortened: as §1
Rattus norvegicus [6] = assay: Toxicity in Plasmodium berghei NK65 infected Sprague-Dawley rat assessed as effect on renal function at 50 mg/kg, perorally administered every 12 hrs for 3 days; format: organism-based; design: dose 50 mg/kg, route oral; conditions: in vivo, po, in the assay text read “every 8 hrs” for “every 12 hrs”; procedure, shortened: as §1
Rattus norvegicus [7] = assay: Toxicity in Plasmodium berghei NK65 infected Sprague-Dawley rat assessed as effect on liver enzyme levels at 50 mg/kg, perorally administered every 12 hrs for 3 days; format: organism-based; design: dose 50 mg/kg, route oral; conditions: in vivo, po, in the assay text read “every 8 hrs” for “every 12 hrs”; procedure, shortened: as §1
Rattus norvegicus [8] = assay: Toxicity in Plasmodium berghei NK65 infected Sprague-Dawley rat assessed as effect on blood counts at 50 mg/kg, perorally administered every 8 hrs for 3 days; format: organism-based; design: dose 50 mg/kg, route oral; conditions: in vivo, po; procedure, shortened: as §1
Rattus norvegicus [9] = assay: Toxicity in Plasmodium berghei NK65 infected Sprague-Dawley rat assessed as effect on white blood cell differentials at 50 mg/kg, perorally administered every 8 hrs for 3 days; format: organism-based; design: dose 50 mg/kg, route oral; conditions: in vivo, po; procedure, shortened: as §1
Rattus norvegicus [10] = assay: Toxicity in Plasmodium berghei NK65 infected Sprague-Dawley rat assessed as effect on liver enzyme levels at 50 mg/kg, perorally administered every 8 hrs for 3 days; format: organism-based; design: dose 50 mg/kg, route oral; conditions: in vivo, po; procedure, shortened: as §1
Rattus norvegicus [11] = assay: Toxicity in Plasmodium berghei NK65 infected Sprague-Dawley rat assessed as effect on cholesterol levels at 50 mg/kg, perorally administered every 8 hrs for 3 days; format: organism-based; design: dose 50 mg/kg, route oral; conditions: in vivo, po; procedure, shortened: as §1
Salmonella typhimurium = assay: Toxicity against Salmonella enterica serovar Typhimurium TA98; format: organism-based, Salmonella enterica subsp. enterica serovar Typhimurium; conditions: in vivo
Procedure, shortened: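 Ames fluctuation test in S. Typhimurium TA98 (frameshift) and TA100 (base substitution), with and without rat liver S9. Tested at 5, 10, 50 and 100 μM plus higher concentrations, 48 wells each, in histidine-free liquid medium for 96 h. Growth read spectrophotometrically by pH-indicator color change. Bacterial cytotoxicity assayed in parallel at the same concentrations.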

[12] = target: Adenosine receptor A3 (Homo sapiens) (UniProt P0DMS8); assay: Inhibition of adenosine A3 receptor at 10 uM
Procedure, shortened: (§2)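 Radioligand displacement screen by a contractor across 50 receptors, ion channels and transporters, test compound at 10 μM; decrease in specific ligand binding expressed as percentage, with >50% decrease taken as significant.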

[13] = target: Alpha-2A adrenergic receptor (Homo sapiens) (UniProt P08913); assay: Inhibition of alpha2 adrenergic receptor at 10 uM
Sequence of Alpha-2A adrenergic receptor (Homo sapiens) (P08913 whole entry): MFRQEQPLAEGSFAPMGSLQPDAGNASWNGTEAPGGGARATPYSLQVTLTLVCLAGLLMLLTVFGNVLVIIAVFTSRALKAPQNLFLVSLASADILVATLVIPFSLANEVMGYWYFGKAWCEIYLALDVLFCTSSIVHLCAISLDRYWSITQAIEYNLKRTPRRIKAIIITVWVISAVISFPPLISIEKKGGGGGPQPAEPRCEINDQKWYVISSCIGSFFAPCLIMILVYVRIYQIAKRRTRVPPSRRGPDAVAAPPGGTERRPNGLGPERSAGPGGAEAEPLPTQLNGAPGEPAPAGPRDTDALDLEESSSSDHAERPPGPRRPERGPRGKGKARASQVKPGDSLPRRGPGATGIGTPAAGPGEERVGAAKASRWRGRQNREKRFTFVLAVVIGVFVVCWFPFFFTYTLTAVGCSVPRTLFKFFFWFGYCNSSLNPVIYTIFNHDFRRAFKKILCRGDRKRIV
Procedure, shortened: (§3)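 Radioligand displacement at a contract lab across a panel of 50 receptors, ion channels and transporters, single test concentration 10 μM; loss of specific ligand binding reported as percent, with >50% decrease counted as significant.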

[14] = target: Melatonin receptor type 1A (Homo sapiens) (UniProt P48039); assay: Inhibition of melatonin MT1 receptor at 10 uM; procedure, shortened: as §3
Sequence of Melatonin receptor type 1A (Homo sapiens) (P48039 whole entry): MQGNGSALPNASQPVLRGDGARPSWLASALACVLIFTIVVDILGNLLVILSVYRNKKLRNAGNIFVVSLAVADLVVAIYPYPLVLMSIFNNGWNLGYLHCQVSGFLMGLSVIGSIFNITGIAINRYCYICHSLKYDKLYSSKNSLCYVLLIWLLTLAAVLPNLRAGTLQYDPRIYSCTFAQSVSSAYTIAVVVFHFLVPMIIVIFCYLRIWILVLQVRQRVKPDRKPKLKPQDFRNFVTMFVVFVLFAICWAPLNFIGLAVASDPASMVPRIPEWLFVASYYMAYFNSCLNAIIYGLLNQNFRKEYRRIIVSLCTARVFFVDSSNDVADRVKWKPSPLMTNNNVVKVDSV

[15] = target: Muscarinic acetylcholine receptor M1 (Homo sapiens) (UniProt P11229); assay: Inhibition of muscarinic M1 receptor at 10 uM; procedure, shortened: as §3
Sequence of Muscarinic acetylcholine receptor M1 (Homo sapiens) (P11229 whole entry): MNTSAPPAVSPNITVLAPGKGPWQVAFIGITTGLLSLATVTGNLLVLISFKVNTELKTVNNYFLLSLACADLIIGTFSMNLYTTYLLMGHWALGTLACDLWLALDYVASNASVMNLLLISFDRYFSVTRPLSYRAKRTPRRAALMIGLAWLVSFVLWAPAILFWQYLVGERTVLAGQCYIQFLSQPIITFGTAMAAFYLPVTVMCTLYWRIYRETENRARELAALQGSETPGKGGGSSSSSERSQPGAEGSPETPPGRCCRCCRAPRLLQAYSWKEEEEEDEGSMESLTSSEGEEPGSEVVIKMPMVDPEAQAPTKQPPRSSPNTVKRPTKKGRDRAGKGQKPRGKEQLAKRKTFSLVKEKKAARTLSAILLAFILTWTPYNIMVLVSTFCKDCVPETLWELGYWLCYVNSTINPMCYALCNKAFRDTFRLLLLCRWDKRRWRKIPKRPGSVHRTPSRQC

[16] = target: 5-hydroxytryptamine receptor 1A (Homo sapiens) (UniProt P08908); assay: Inhibition of 5HT1A receptor at 10 uM; procedure, shortened: as §2
[17] = target: 5-hydroxytryptamine receptor 2A (Homo sapiens) (UniProt P28223); assay: Inhibition of 5HT2A receptor at 10 uM; procedure, shortened: as §2
Sequence of 5-hydroxytryptamine receptor 2A (Homo sapiens) (P28223 whole entry): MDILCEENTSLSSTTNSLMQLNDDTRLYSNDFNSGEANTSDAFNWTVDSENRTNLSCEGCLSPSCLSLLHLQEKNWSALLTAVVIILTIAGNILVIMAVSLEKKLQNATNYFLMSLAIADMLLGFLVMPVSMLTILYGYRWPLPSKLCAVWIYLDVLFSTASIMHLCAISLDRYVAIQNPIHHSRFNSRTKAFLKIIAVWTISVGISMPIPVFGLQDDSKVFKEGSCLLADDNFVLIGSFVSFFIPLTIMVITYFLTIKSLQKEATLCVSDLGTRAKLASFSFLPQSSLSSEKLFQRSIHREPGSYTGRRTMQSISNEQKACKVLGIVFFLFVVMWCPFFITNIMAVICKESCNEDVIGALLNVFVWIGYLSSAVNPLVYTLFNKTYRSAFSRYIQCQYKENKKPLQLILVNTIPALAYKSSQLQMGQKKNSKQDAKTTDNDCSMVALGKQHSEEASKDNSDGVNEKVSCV

[18] = target: 5-hydroxytryptamine receptor 3A (Homo sapiens) (UniProt P46098); assay: Inhibition of 5HT3 receptor at 10 uM; procedure, shortened: as §2
Sequence of 5-hydroxytryptamine receptor 3A (Homo sapiens) (P46098 whole entry): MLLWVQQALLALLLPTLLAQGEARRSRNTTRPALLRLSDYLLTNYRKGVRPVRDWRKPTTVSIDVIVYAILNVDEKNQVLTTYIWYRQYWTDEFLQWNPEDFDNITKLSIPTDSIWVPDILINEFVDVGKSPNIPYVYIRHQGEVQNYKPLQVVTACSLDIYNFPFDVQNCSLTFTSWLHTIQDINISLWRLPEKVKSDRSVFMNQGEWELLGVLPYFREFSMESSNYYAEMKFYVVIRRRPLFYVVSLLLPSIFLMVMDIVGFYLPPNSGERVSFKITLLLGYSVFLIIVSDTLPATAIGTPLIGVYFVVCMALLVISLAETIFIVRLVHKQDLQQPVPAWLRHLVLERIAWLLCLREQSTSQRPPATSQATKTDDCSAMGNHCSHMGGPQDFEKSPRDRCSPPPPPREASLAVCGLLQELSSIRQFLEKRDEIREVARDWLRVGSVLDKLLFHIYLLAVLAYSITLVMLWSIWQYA

[19] = target: 5-hydroxytryptamine receptor 5A (Homo sapiens) (UniProt P47898); assay: Inhibition of 5HT5A receptor at 10 uM; procedure, shortened: as §2
[20] = target: 5-hydroxytryptamine receptor 6 (Homo sapiens) (UniProt P50406); assay: Inhibition of 5HT6 receptor at 10 uM; procedure, shortened: as §2
[21] = target: 5-hydroxytryptamine receptor 7 (Homo sapiens) (UniProt P34969); assay: Inhibition of 5HT7 receptor at 10 uM; procedure, shortened: as §2
Sequence of 5-hydroxytryptamine receptor 7 (Homo sapiens) (P34969 whole entry): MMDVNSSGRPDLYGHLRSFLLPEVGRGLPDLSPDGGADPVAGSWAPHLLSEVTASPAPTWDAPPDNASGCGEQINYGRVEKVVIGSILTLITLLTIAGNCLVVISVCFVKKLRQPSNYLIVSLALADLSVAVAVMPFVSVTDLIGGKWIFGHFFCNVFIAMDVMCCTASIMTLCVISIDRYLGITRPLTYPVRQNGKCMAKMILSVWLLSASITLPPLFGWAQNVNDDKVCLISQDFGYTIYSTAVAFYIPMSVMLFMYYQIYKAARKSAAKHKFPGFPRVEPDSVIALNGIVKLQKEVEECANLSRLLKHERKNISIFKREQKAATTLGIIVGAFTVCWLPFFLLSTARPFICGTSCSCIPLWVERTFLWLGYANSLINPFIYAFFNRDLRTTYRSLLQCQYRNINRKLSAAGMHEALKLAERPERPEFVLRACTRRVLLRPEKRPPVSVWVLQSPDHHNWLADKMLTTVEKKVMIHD

[22] = target: Endothelin-1 receptor (Homo sapiens) (UniProt P25101); assay: Inhibition of ETA receptor at 10 uM; procedure, shortened: as §2
[23] = target: Galanin receptor type 2 (Homo sapiens) (UniProt O43603); assay: Inhibition of Galanin receptor type 2 at 10 uM; procedure, shortened: as §2
[24] = target: Melanocortin receptor 4 (Homo sapiens) (UniProt P32245); assay: Inhibition of MC4 receptor at 10 uM; procedure, shortened: as §2
Sequence of Melanocortin receptor 4 (Homo sapiens) (P32245 whole entry): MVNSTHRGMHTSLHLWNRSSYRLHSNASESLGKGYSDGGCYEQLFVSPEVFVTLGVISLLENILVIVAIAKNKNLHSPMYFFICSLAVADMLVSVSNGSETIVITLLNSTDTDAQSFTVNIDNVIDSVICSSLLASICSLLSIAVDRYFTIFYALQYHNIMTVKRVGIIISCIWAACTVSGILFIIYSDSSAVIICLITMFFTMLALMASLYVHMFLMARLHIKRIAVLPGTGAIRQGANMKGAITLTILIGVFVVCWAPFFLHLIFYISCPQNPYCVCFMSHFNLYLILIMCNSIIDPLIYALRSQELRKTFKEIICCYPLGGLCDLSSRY

[25] = target: Substance-K receptor (Homo sapiens) (UniProt P21452); assay: Inhibition of NK2 receptor at 10 uM; procedure, shortened: as §2
Sequence of Substance-K receptor (Homo sapiens) (P21452 whole entry): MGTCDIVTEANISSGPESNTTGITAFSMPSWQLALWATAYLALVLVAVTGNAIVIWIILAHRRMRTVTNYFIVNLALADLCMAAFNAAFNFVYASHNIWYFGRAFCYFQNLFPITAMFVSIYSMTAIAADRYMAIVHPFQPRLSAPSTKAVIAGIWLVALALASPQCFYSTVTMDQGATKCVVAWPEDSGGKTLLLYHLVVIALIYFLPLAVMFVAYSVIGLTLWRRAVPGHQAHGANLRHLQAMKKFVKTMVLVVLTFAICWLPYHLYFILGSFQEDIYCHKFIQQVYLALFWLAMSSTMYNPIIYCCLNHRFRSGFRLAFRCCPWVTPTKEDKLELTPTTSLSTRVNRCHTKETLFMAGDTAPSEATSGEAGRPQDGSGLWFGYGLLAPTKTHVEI

[26] = target: Neurotensin receptor type 1 (Homo sapiens) (UniProt P30989); assay: Inhibition of NTS1 receptor at 10 uM; procedure, shortened: as §2
Sequence of Neurotensin receptor type 1 (Homo sapiens) (P30989 whole entry): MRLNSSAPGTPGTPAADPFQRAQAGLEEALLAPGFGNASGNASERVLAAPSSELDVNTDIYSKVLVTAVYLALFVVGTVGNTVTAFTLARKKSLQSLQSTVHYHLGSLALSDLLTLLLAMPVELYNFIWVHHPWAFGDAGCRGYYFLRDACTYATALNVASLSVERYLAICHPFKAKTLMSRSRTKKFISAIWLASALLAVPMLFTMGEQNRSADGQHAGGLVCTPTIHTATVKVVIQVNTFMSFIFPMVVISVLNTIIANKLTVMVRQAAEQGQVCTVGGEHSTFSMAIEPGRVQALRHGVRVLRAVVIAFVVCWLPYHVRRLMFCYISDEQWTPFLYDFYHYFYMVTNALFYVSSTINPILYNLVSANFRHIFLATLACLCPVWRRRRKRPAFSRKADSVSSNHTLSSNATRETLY

[27] = target: Delta-type opioid receptor (Homo sapiens) (UniProt P41143); assay: Inhibition of delta opioid receptor at 10 uM; procedure, shortened: as §3
[28] = target: Nociceptin receptor (Homo sapiens) (UniProt P41146); assay: Inhibition of ORL1 receptor at 10 uM; procedure, shortened: as §2
Sequence of Nociceptin receptor (Homo sapiens) (P41146 whole entry): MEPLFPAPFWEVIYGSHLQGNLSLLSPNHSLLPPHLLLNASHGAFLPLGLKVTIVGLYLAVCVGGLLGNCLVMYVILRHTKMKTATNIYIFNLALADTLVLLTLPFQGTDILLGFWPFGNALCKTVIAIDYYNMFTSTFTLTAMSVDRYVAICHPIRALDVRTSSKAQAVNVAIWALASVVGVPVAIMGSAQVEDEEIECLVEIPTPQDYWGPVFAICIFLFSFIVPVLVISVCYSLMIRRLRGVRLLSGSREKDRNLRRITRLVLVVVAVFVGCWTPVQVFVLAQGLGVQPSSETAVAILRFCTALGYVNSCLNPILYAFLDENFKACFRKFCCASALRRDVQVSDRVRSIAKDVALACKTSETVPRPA

[29] = target: Vasopressin V1a receptor (Homo sapiens) (UniProt P37288); assay: Inhibition of vasopressin V1a receptor at 10 uM; procedure, shortened: as §3
Sequence of Vasopressin V1a receptor (Homo sapiens) (P37288 whole entry, looked up): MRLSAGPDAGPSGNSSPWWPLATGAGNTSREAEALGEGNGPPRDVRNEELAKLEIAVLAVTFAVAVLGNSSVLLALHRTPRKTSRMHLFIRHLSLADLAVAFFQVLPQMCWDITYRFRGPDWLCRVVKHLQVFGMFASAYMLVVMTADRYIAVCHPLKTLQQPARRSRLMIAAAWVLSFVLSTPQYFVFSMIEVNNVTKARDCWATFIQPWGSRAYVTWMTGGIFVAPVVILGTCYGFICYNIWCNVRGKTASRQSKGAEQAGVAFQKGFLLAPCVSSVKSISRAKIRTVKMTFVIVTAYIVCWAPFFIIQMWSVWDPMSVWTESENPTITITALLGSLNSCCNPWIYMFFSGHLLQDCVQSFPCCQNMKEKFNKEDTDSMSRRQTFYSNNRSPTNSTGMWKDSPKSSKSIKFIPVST

Plasmodium berghei = assay: Antiplasmodial activity as reduced parasitaemia against Plasmodium berghei NK65 infected Sprague-Dawley rat at 50 mg/kg every 12 hrs peroral dose for 3 days

COC(=O)N1CCC(CN(C2Cc3cc(C#N)ccc3N(Cc3cncn3C)C2)S(=O)(=O)c2ccccn2)CC1 (configuration not stated)
81%: inhibition [29]
82%: bioavailability [2]
16 nM: EC50 (Plasmodium falciparum)
inactive: inhibition [12] | inhibition [13] | inhibition [14] | inhibition [16] | inhibition [17] | inhibition [18] | inhibition [19] | inhibition [20] | inhibition [21] | inhibition [22] | inhibition [23] | inhibition [24] | inhibition [25] | inhibition [26] | inhibition [27] | inhibition [28] | Activity (Plasmodium berghei)
64%: inhibition [15]
Non-toxic: Activity (Rattus norvegicus [3]) | Activity (Rattus norvegicus [4]) | Activity (Rattus norvegicus [5]) | Activity (Rattus norvegicus [6]) | Activity (Rattus norvegicus [7]) | Activity (Rattus norvegicus [8]) | Activity (Rattus norvegicus [9]) | Activity (Rattus norvegicus [10]) | Activity (Rattus norvegicus [11]) | Activity (Salmonella typhimurium)
0.533 µM·h: AUC [1]
